From ChEMBL document CHEMBL1629601, “In vitro susceptibility of field isolates of Leishmania donovani to Miltefosine and amphotericin B: correlation with sodium antimony gluconate susceptibility and implications for treatment in areas of endemicity” (2009)
In brackets after ≈: the same amount, converted by molar mass.

How the values were obtained:
Format in all cases: functional
Leishmania donovani [1] = experiment: Antimicrobial activity against Leishmania donovani K131 amastigote; conditions: read-out: ED50 (the source's name)
Leishmania donovani [2] = experiment: Decrease in LdRoS3 gene expression in Leishmania donovani K133 by RT-PCR method
Outline: (§1)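 VL field isolates of L. donovani. Transcript levels of LdMT or LdRos3 were measured by real-time RT-PCR with SYBR green and analysed by the 2−ΔΔCt method. The expression index is the ratio of gene expression to that of the standard L. donovani strain LdAG83, and a decrease is relative to LdAG83. Values are means of three independent experiments.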

Leishmania donovani [3] = experiment: Decrease in LdRoS3 gene expression in Leishmania donovani K59 by RT-PCR method; outline: as §1
Leishmania donovani [4] = experiment: Antimicrobial activity against Leishmania donovani K80 amastigote; conditions: read-out: ED50 (the source's name)
Leishmania donovani [5] = experiment: Decrease in LdRoS3 gene expression in Leishmania donovani K149 by RT-PCR method; outline: as §1
Leishmania donovani [6] = experiment: Antimicrobial activity against Leishmania donovani K149 promastigote; conditions: read-out: ED50 (the source's name)
Leishmania donovani [7] = experiment: Antimicrobial activity against Leishmania donovani K80 promastigote; conditions: read-out: ED50 (the source's name)
Leishmania donovani [8] = experiment: Decrease in LdMT gene expression in Leishmania donovani K439 by RT-PCR method; outline: as §1
Leishmania donovani [9] = experiment: Antimicrobial activity against Leishmania donovani K59 amastigote; conditions: read-out: ED50 (the source's name)
Leishmania donovani [10] = experiment: Decrease in LdRoS3 gene expression in Leishmania donovani K498 by RT-PCR method; outline: as §1
Leishmania donovani [11] = experiment: Decrease in LdMT gene expression in Leishmania donovani K149 by RT-PCR method
Outline: (§2)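 LdMT transcript levels were measured by real-time RT-PCR with SYBR green and analysed by the 2−ΔΔCt method. They are expressed as an expression index, the ratio relative to reference strain LdAG83, and are the mean of three independent experiments.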

Leishmania donovani [12] = experiment: Decrease in LdMT gene expression in Leishmania donovani K135 by RT-PCR method; outline: as §2
Leishmania donovani [13] = experiment: Antimicrobial activity against Leishmania donovani K509 promastigote; conditions: read-out: ED50 (the source's name)
Leishmania donovani [14] = experiment: Antimicrobial activity against Leishmania donovani K498 promastigote; conditions: read-out: ED50 (the source's name)
Leishmania donovani [15] = experiment: Antimicrobial activity against Leishmania donovani K132 amastigote; conditions: read-out: ED50 (the source's name)
Leishmania donovani [16] = experiment: Antimicrobial activity against Leishmania donovani K192 promastigote; conditions: read-out: ED50 (the source's name)
Leishmania donovani [17] = experiment: Antimicrobial activity against Leishmania donovani K149 amastigote; conditions: read-out: ED50 (the source's name)
Leishmania donovani [18] = experiment: Antimicrobial activity against Leishmania donovani K59 promastigote; conditions: read-out: ED50 (the source's name)
Leishmania donovani [19] = experiment: Antimicrobial activity against Leishmania donovani K133 promastigote; conditions: read-out: ED50 (the source's name)
Leishmania donovani [20] = experiment: Antimicrobial activity against Leishmania donovani K481 promastigote; conditions: read-out: ED50 (the source's name)
Leishmania donovani [21] = experiment: Decrease in LdMT gene expression in Leishmania donovani K251 by RT-PCR method; outline: as §1
Leishmania donovani [22] = experiment: Decrease in LdRoS3 gene expression in Leishmania donovani K435 by RT-PCR method; outline: as §1
Leishmania donovani [23] = experiment: Antimicrobial activity against Leishmania donovani K135 amastigote; conditions: read-out: ED50 (the source's name)
Leishmania donovani [24] = experiment: Antimicrobial activity against Leishmania donovani K439 promastigote; conditions: read-out: ED50 (the source's name)
Leishmania donovani [25] = experiment: Decrease in LdMT gene expression in Leishmania donovani K131 by RT-PCR method; outline: as §2
Leishmania donovani [26] = experiment: Decrease in LdRoS3 gene expression in Leishmania donovani K135 by RT-PCR method; outline: as §1
Leishmania donovani [27] = experiment: Antimicrobial activity against Leishmania donovani K516 promastigote; conditions: read-out: ED50 (the source's name)
Leishmania donovani [28] = experiment: Antimicrobial activity against Leishmania donovani K516 amastigote; conditions: read-out: ED50 (the source's name)
Leishmania donovani [29] = experiment: Antimicrobial activity against Leishmania donovani K132 promastigote; conditions: read-out: ED50 (the source's name)
Leishmania donovani [30] = experiment: Antimicrobial activity against Leishmania donovani LdAG83 promastigote; conditions: read-out: ED50 (the source's name)
Leishmania donovani [31] = experiment: Decrease in LdMT gene expression in Leishmania donovani K59M20 by RT-PCR method
Outline: (§3)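 MIL-resistant M20 parasites were generated by raising the MIL concentration stepwise up to 20 μg/ml. LdMT or LdRos3 expression was quantified by real-time RT-PCR (SYBR green, 2−ΔΔCt method) and reported as an expression index, the ratio to the standard strain LdAG83. A decrease is relative to LdAG83. Values are means of three independent experiments.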

Leishmania donovani [32] = experiment: Antimicrobial activity against Leishmania donovani K417M20 amastigote; conditions: read-out: ED50 (the source's name)
Leishmania donovani [33] = experiment: Decrease in LdRoS3 gene expression in Leishmania donovani K192 by RT-PCR method; outline: as §1
Leishmania donovani [34] = experiment: Decrease in LdMT gene expression in Leishmania donovani K498 by RT-PCR method; outline: as §1
Leishmania donovani [35] = experiment: Antimicrobial activity against Leishmania donovani K192 amastigote; conditions: read-out: ED50 (the source's name)
Leishmania donovani [36] = experiment: Decrease in LdRoS3 gene expression in Leishmania donovani K516 by RT-PCR method; outline: as §1
Leishmania donovani [37] = experiment: Antimicrobial activity against Leishmania donovani K417 amastigote; conditions: read-out: ED50 (the source's name)
Leishmania donovani [38] = experiment: Decrease in LdMT gene expression in Leishmania donovani K111 by RT-PCR method; outline: as §2
Leishmania donovani [39] = experiment: Antimicrobial activity against Leishmania donovani K111 amastigote; conditions: read-out: ED50 (the source's name)
Leishmania donovani [40] = experiment: Antimicrobial activity against Leishmania donovani K135 promastigote; conditions: read-out: ED50 (the source's name)
Leishmania donovani [41] = experiment: Decrease in LdMT gene expression in Leishmania donovani K429 by RT-PCR method; outline: as §1
Leishmania donovani [42] = experiment: Decrease in LdRoS3 gene expression in Leishmania donovani K251 by RT-PCR method; outline: as §1
Leishmania donovani [43] = experiment: Decrease in LdRoS3 gene expression in Leishmania donovani K80 by RT-PCR method; outline: as §1
Leishmania donovani [44] = experiment: Decrease in LdMT gene expression in Leishmania donovani K435 by RT-PCR method; outline: as §1
Leishmania donovani [45] = experiment: Antimicrobial activity against Leishmania donovani K111 promastigote; conditions: read-out: ED50 (the source's name)
Leishmania donovani [46] = experiment: Antimicrobial activity against Leishmania donovani K498 amastigote; conditions: read-out: ED50 (the source's name)
Leishmania donovani [47] = experiment: Decrease in LdMT gene expression in Leishmania donovani K516 by RT-PCR method; outline: as §1
Leishmania donovani [48] = experiment: Decrease in LdMT gene expression in Leishmania donovani K133 by RT-PCR method; outline: as §2
Leishmania donovani [49] = experiment: Decrease in LdRoS3 gene expression in Leishmania donovani K216 by RT-PCR method; outline: as §1
Leishmania donovani [50] = experiment: Decrease in LdRoS3 gene expression in Leishmania donovani K417M20 by RT-PCR method; outline: as §3
Leishmania donovani [51] = experiment: Antimicrobial activity against Leishmania donovani LdAG83 amastigote; conditions: read-out: ED50 (the source's name)
Leishmania donovani [52] = experiment: Decrease in LdRoS3 gene expression in Leishmania donovani K131 by RT-PCR method; outline: as §1
Leishmania donovani [53] = experiment: Antimicrobial activity against Leishmania donovani K133 amastigote; conditions: read-out: ED50 (the source's name)
Leishmania donovani [54] = experiment: Antimicrobial activity against Leishmania donovani K417M20 promastigote; conditions: read-out: ED50 (the source's name)
Leishmania donovani [55] = experiment: Antimicrobial activity against Leishmania donovani K251 amastigote; conditions: read-out: ED50 (the source's name)
Leishmania donovani [56] = experiment: Decrease in LdMT gene expression in Leishmania donovani K59 by RT-PCR method; outline: as §1
Leishmania donovani [57] = experiment: Decrease in LdRoS3 gene expression in Leishmania donovani K132 by RT-PCR method; outline: as §1
Leishmania donovani [58] = experiment: Decrease in LdMT gene expression in Leishmania donovani K192 by RT-PCR method; outline: as §1
Leishmania donovani [59] = experiment: Antimicrobial activity against Leishmania donovani K251 promastigote; conditions: read-out: ED50 (the source's name)
Leishmania donovani [60] = experiment: Antimicrobial activity against Leishmania donovani K429 amastigote; conditions: read-out: ED50 (the source's name)
Leishmania donovani [61] = experiment: Antimicrobial activity against Leishmania donovani K439 amastigote; conditions: read-out: ED50 (the source's name)

## CCCCCCCCCCCCCCCCOP(=O)([O-])OCC[N+](C)(C)C [MILTEFOSINE]
Leishmania donovani [1]
  EC50: 0.51 µg/mL (≈ 1.25 µM)
Leishmania donovani [2]
  fold change (FC): 4.52
Leishmania donovani [3]
  fold change (FC): 4.06
Leishmania donovani [4]
  EC50: 1.32 µg/mL (≈ 3.24 µM)
Leishmania donovani [5]
  fold change (FC): 7.69
Leishmania donovani [6]
  EC50: 1.56 µg/mL (≈ 3.83 µM)
Leishmania donovani [7]
  EC50: 1.58 µg/mL (≈ 3.88 µM)
Leishmania donovani [8]
  fold change (FC): 4.76
Leishmania donovani [9]
  EC50: 1.86 µg/mL (≈ 4.56 µM)
Leishmania donovani [10]
  fold change (FC): 7.63
Leishmania donovani [11]
  fold change (FC): 1.08
Leishmania donovani [12]
  fold change (FC): 2.86
Leishmania donovani [13]
  EC50: 1.94 µg/mL (≈ 4.76 µM)
Leishmania donovani [14]
  EC50: 1.32 µg/mL (≈ 3.24 µM)
Leishmania donovani [15]
  EC50: 0.48 µg/mL (≈ 1.18 µM)
Leishmania donovani [16]
  EC50: 1.91 µg/mL (≈ 4.69 µM)
Leishmania donovani [17]
  EC50: 1.57 µg/mL (≈ 3.85 µM)
Leishmania donovani [18]
  EC50: 1.19 µg/mL (≈ 2.92 µM)
Leishmania donovani [19]
  EC50: 0.83 µg/mL (≈ 2.04 µM)
Leishmania donovani [20]
  EC50: 1.9 µg/mL (≈ 4.66 µM)
Leishmania donovani [21]
  fold change (FC): 7.68
Leishmania donovani [22]
  fold change (FC): 4.76
Leishmania donovani [23]
  EC50: 0.72 µg/mL (≈ 1.77 µM)
Leishmania donovani [24]
  EC50: 0.87 µg/mL (≈ 2.13 µM)
Leishmania donovani [25]
  fold change (FC): 2.43
Leishmania donovani [26]
  fold change (FC): 1.67
Leishmania donovani [27]
  EC50: 1.62 µg/mL (≈ 3.97 µM)
Leishmania donovani [28]
  EC50: 2.02 µg/mL (≈ 4.96 µM)
Leishmania donovani [29]
  EC50: 0.53 µg/mL (≈ 1.3 µM)
Leishmania donovani [30]
  EC50: 1.05 µg/mL (≈ 2.58 µM)
Leishmania donovani [31]
  fold change (FC): 13.33
Leishmania donovani [32]
  EC50: > 15 µg/mL
Leishmania donovani [33]
  fold change (FC): 1.9
Leishmania donovani [34]
  fold change (FC): 1.38
Leishmania donovani [35]
  EC50: 1.99 µg/mL (≈ 4.88 µM)
Leishmania donovani [36]
  fold change (FC): 83.33
Leishmania donovani [37]
  EC50: 1.9 µg/mL (≈ 4.66 µM)
Leishmania donovani [38]
  fold change (FC): 3.4
Leishmania donovani [39]
  EC50: 0.85 µg/mL (≈ 2.09 µM)
Leishmania donovani [40]
  EC50: 0.86 µg/mL (≈ 2.11 µM)
Leishmania donovani [41]
  fold change (FC): 1.26
Leishmania donovani [42]
  fold change (FC): 52.63
Leishmania donovani [43]
  fold change (FC): 1.71
Leishmania donovani [44]
  fold change (FC): 2.67
Leishmania donovani [45]
  EC50: 0.47 µg/mL (≈ 1.15 µM)
Leishmania donovani [46]
  EC50: 1.65 µg/mL (≈ 4.05 µM)
Leishmania donovani [47]
  fold change (FC): 8
Leishmania donovani [48]
  fold change (FC): 1.5
Leishmania donovani [49]
  fold change (FC): 9.43
Leishmania donovani [50]
  fold change (FC): 100
Leishmania donovani [51]
  EC50: 0.85 µg/mL (≈ 2.09 µM)
Leishmania donovani [52]
  fold change (FC): 11.1
Leishmania donovani [53]
  EC50: 0.93 µg/mL (≈ 2.28 µM)
Leishmania donovani [54]
  EC50: > 15 µg/mL
Leishmania donovani [55]
  EC50: 1.59 µg/mL (≈ 3.9 µM)
Leishmania donovani [56]
  fold change (FC): 2.84
Leishmania donovani [57]
  fold change (FC): 55.55
Leishmania donovani [58]
  fold change (FC): 0.23
Leishmania donovani [59]
  EC50: 0.4 µg/mL (≈ 0.981 µM)
Leishmania donovani [60]
  EC50: 1.24 µg/mL (≈ 3.04 µM)
Leishmania donovani [61]
  EC50: 1.07 µg/mL (≈ 2.63 µM)
